These results are taken from ChEMBL document CHEMBL3297741, “Cytotoxic cleistanthane and cassane diterpenoids from the entomogenous fungus Paraconiothyrium hawaiiense” (J Nat Prod, 2014).

The IC50 is the concentration that inhibits the measured activity by half. A higher IC50 goes with weaker potency in that assay.

Assay type in all cases: functional, cell-based
Experiment [1] concerns HCT-116. Briefly: Cytotoxicity against human HCT116 cells after 48 hrs by […]. To be noted: HCT-116, 48 h. Summed up:
(§1)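 MTS read-out. Cells were seeded at (2−5) × 10^3 per well, depending on growth rate, and attached overnight. Medium was then replaced with medium holding serial dilutions of compound from 100 mM DMSO stocks, with 0.1% DMSO vehicle and cisplatin control. Plates were incubated 48 h at 37 °C in humidified 5% CO2. MTS was added for 90 min at 37 °C in the dark, and absorbance read at 490 nm. Triplicate runs gave IC50.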

The test system of experiment [2] is HeLa. Briefly: Cytotoxicity against human HeLa cells after 48 hrs by […]. The procedure, abridged: as §1
Experiment [3] concerns MCF7. Description: Cytotoxicity against human MCF7 cells after 48 hrs by […]. To be noted: MCF7, 48 h. The procedure, abridged: as §1
The subject of experiment [4] is A549. Briefly: Cytotoxicity against human A549 cells after 48 hrs by […]. To be noted: A549, 48 h. The procedure, abridged:
as §1

Experiment [5] in a line: Cytotoxicity against human T24 cells after 48 hrs by […]. To be noted: T-24, 48 h. Summed up: as §1
The subject of experiment [6] is HeLa. Briefly: Cytotoxicity against human HeLa cells at 50 uM after 48 hrs by […]. Summed up:
(§2)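 Single concentration of 50 μM tested in the MTS proliferation assay. Cells were seeded at (2−5) × 10^3 per well and attached overnight. Compound was diluted in medium from 100 mM DMSO stock, alongside a 0.1% DMSO vehicle. Plates were incubated 48 h at 37 °C in humidified 5% CO2. MTS was added for 90 min at 37 °C, then absorbance read at 490 nm. Run in triplicate.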

The test system of experiment [7] is A549. Briefly: Cytotoxicity against human A549 cells at 50 uM after 48 hrs by […]. The procedure, abridged:
as §2

For experiment [8], the system named is HCT-116. Description: Cytotoxicity against human HCT116 cells at 50 uM after 48 hrs by […]. The procedure, abridged:
as §2

The subject of the next experiment is T-24. Description: Cytotoxicity against human T24 cells at 50 uM after 48 hrs by […]. Summed up:
as §2

Experiment [9] deals with MCF7. Briefly: Cytotoxicity against human MCF7 cells at 50 uM after 48 hrs by […] assay. The procedure, abridged: as §2

Active and inactive are the calls of the source. No cut-off for these calls is given here.

In the case of `C=C[C@@H]1C(=C)CC[C@H]2[C@H]1C[C@H]1OC(=O)[C@@]3(C)[C@H](OC(C)=O)CC[C@@]2(C)[C@@]13O`, the IC50 amounted to 37.3 µM with HCT-116 [1]; 43.7 µM in the experiment with HeLa [2]; 23.4 µM in the experiment on MCF7 [3]; 43.6 µM with A549 [4]; 20.7 µM in [5].

With `C=CC1=CC[C@H]2[C@@H](CC(=O)[C@@]3(O)[C@@]4(C)C(=O)O[C@H]4CC[C@]23C)[C@H]1C`, the inhibition entry in the experiment on HeLa [6], with A549 [7], in the experiment with HCT-116 [8], in the experiment with T-24 and in the experiment with MCF7 [9] was “inactive” each time.

On to `C=C[C@@H]1C(=C)CC[C@H]2[C@H]1C[C@H]1OC(=O)[C@@]3(C)[C@H](O)CC[C@@]2(C)[C@@]13O`, for which, in the experiment with HeLa [2], half-maximal inhibition (IC50) was put at 50.3 µM.

For `C=C[C@@H]1C(=C)CC[C@H]2[C@H]1CC(=O)[C@@]1(O)[C@@]3(C)C(=O)O[C@H]3CC[C@]21C`, the half-inhibitory concentration (IC50) in the experiment with HCT-116 [1] is 6.23 µM; in the experiment on HeLa [2] it was 2.84 µM; with MCF7 [3], 7.43 µM; in the experiment with A549 [4] it was 7.48 µM; in [5], 4.26 µM.
